Measurements reported in ChEMBL document CHEMBL1128446, “Pyrazinoic acid esters with broad spectrum in vitro antimycobacterial activity” (1995).
In brackets after ≈: the same amount, converted by molar mass.

Tests used:
Type in all cases: functional
[1] = test system: Mycobacterium tuberculosis; test: Minimum Inhibitory Concentration for PZA resistant forms against Mycobacterium tuberculosis ATCC 35828
In short: (§1)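 Broth macrodilution in tubes of modified Middlebrook 7H10 broth (agar and malachite green omitted) with 10% OADC and 0.05% Tween 80 at pH 5.8. Cultures were grown 3 days at 37 °C on a rotary shaker, then diluted with 7H10 broth to 1 Klett unit/mL. Stocks were made in water or DMSO and filter-sterilised; 2-fold serial dilutions were tested. Tubes shaken 7–10 days at 37 °C, with a drug-free control. MIC = lowest concentration (μg/mL) with no visible turbidity.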

[2] = test system: Mycobacterium tuberculosis; test: Minimum Inhibitory Concentration against Mycobacterium tuberculosis ATCC 35828 PZA resistant form; in short: as §1
[3] = test system: Mycobacterium tuberculosis; test: Minimum Inhibitory Concentration against Mycobacterium tuberculosis ATCC 35828 for PZA resistant form; in short: as §1

SMILES	MIC [1]	MIC [2]	other results
CC(C)(OC(=O)c1cnc(Cl)cn1)c1ccccc1	> 16 µg/mL	–	–
CCCCOC(=O)c1cnc(Cl)cn1	–	0.5 µg/mL (≈ 2.33 µM)	–
CCCCCC(C)OC(=O)c1cnc(Cl)cn1 (centres undefined)	–	0.06 µg/mL (≈ 0.234 µM)	–
O=C(O)c1cnc(Cl)cn1	–	64 µg/mL (≈ 404 µM)	–
O=C(OCc1ccccc1)c1cnccn1	–	2 µg/mL (≈ 9.34 µM)	–
CCCCCCCCCCOC(=O)c1cnc(Cl)cn1	–	0.5 µg/mL (≈ 1.67 µM)	–
CCCCCC(C)(CCCCC)OC(=O)c1cnc(Cl)cn1	16 µg/mL (≈ 48.9 µM)	–	–
COC(=O)c1cnccn1	–	64 µg/mL (≈ 463 µM)	–
O=C(Oc1ccc(F)cc1)c1cnccn1	–	16 µg/mL (≈ 73.3 µM)	–
CCCCCCC(C)(CCCCCC)OC(=O)c1cnc(Cl)cn1	0.5 µg/mL (≈ 1.41 µM)	–	–
CCCCCCCC(C)OC(=O)c1cnc(Cl)cn1 (centres undefined)	–	2 µg/mL (≈ 7.02 µM)	–
CCOC(=O)c1cnc(Cl)cn1	–	> 16 µg/mL	–
CCCCCCCCCCCCCCCOC(=O)c1cnccn1	–	1 µg/mL (≈ 2.99 µM)	–
CC(C)(C)OC(=O)c1cnc(Cl)cn1	–	0.5 µg/mL (≈ 2.33 µM)	–
CCCCCCCCC(C)(C)OC(=O)c1cnc(Cl)cn1	0.25 µg/mL (≈ 0.799 µM)	–	–
CCCCCC(C)(CCCC)OC(=O)c1cnc(Cl)cn1 (centres undefined)	16 µg/mL (≈ 51.1 µM)	–	–
NC(=O)c1cnccn1 [PYRAZINAMIDE]	–	2050 µg/mL (≈ 16600 µM)	–
CCCCCCC(C)OC(=O)c1cnc(Cl)cn1 (centres undefined)	–	0.5 µg/mL (≈ 1.85 µM)	–
CCCCCCCCCOC(=O)c1cnc(C)cn1	2 µg/mL (≈ 7.57 µM)	–	–
CCCCCCCCCCC(OC(=O)c1cnc(Cl)cn1)C(C)(C)C (centres undefined)	16 µg/mL (≈ 43.4 µM)	–	–
O=C(Oc1cccc2ccccc12)c1cnccn1	–	8 µg/mL (≈ 32 µM)	–
O=C(OCCc1ccc(Cl)cc1)c1cnc(Cl)cn1	32 µg/mL (≈ 108 µM)	–	–
CCCCCCCC(C)(CCCCC)OC(=O)c1cnc(Cl)cn1 (centres undefined)	8 µg/mL (≈ 22.5 µM)	–	–

SMILES	MIC [1]	MIC [2]	other results
CCCCCCCC(OC(=O)c1cnc(Cl)cn1)C(C)C (centres undefined)	2 µg/mL (≈ 6.39 µM)	–	–
CC(C)COC(=O)c1cnccn1	–	64 µg/mL (≈ 355 µM)	–
CCCCCCCCCCCC(C)OC(=O)c1cnc(Cl)cn1 (centres undefined)	–	0.5 µg/mL (≈ 1.47 µM)	–
CCCCCCC(C)OC(=O)c1cnc(F)cn1 (centres undefined)	4 µg/mL (≈ 15.7 µM)	–	–
CCCCCCCCC(C)(CCCC)OC(=O)c1cnc(Cl)cn1 (centres undefined)	8 µg/mL (≈ 22.5 µM)	–	–
CCCCCCOC(=O)c1cnc(Cl)cn1	–	0.5 µg/mL (≈ 2.06 µM)	–
CCCCCCC(C)(CCCCC)OC(=O)c1cnc(Cl)cn1 (centres undefined)	16 µg/mL (≈ 46.9 µM)	–	–
Cc1ccc(C(C)OC(=O)c2cnc(Cl)cn2)cc1 (centres undefined)	2 µg/mL (≈ 7.23 µM)	–	–
CCCCCCCC(C)(CCCC)OC(=O)c1cnc(Cl)cn1 (centres undefined)	16 µg/mL (≈ 46.9 µM)	–	–
COC(=O)c1cnc(F)cn1	8 µg/mL (≈ 51.2 µM)	–	–
O=C(Oc1c(Br)cc(Br)cc1Br)c1cnccn1	–	32 µg/mL (≈ 73.2 µM)	–
CC(C)COC(=O)c1cnc(Cl)cn1	–	2 µg/mL (≈ 9.32 µM)	–
CCCCCCCCCC(C)OC(=O)c1cnc(Cl)cn1 (centres undefined)	–	1 µg/mL (≈ 3.2 µM)	–
CCCCCCCCCCCOC(=O)c1cnc(Cl)cn1	–	0.5 µg/mL (≈ 1.6 µM)	–
CCCCCC(CC)OC(=O)c1cnc(C)cn1 (centres undefined)	–	1 µg/mL (≈ 3.99 µM)	–
CC(C)(C)C(OC(=O)c1cnc(Cl)cn1)c1ccccc1 (centres undefined)	16 µg/mL (≈ 52.5 µM)	–	–
CCCCCCCOC(=O)c1cnc(C)cn1	1 µg/mL (≈ 4.23 µM)	–	–
CC(OC(=O)c1cnc(Cl)cn1)c1ccc(Br)cc1 (centres undefined)	16 µg/mL (≈ 46.8 µM)	–	–
CCCCCCCCCCOC(=O)c1cnc(F)cn1	4 µg/mL (≈ 14.2 µM)	–	–
O=C(OCc1ccc(Br)cc1)c1cnc(Cl)cn1	> 16 µg/mL	–	–
CCCCCC(CC)OC(=O)c1cnc(Cl)cn1 (centres undefined)	–	–	MIC [3]: 1 µg/mL (≈ 3.69 µM)
CCCOC(=O)c1cnc(Cl)cn1	–	0.25 µg/mL (≈ 1.25 µM)	–
Cc1cc(C(C)(C)C)c(OC(=O)c2cnccn2)c(C(C)(C)C)c1	–	128 µg/mL (≈ 392 µM)	–

SMILES	MIC [1]	MIC [2]	other results
COC(=O)c1cnc(Cl)cn1	–	16 µg/mL (≈ 92.7 µM)	–
CCCCCCOC(=O)c1cnc(F)cn1	8 µg/mL (≈ 35.4 µM)	–	–
CCCCCCCCOC(=O)c1cnc(Cl)cn1	–	< 0.03 µg/mL	–
O=C(OC(c1ccccc1)c1ccccc1)c1cnc(Cl)cn1	16 µg/mL (≈ 49.3 µM)	–	–
CCCCCCCOC(=O)c1cnc(Cl)cn1	–	< 0.03 µg/mL	–
CCCCC(OC(=O)c1cnc(Cl)cn1)c1ccccc1 (centres undefined)	8 µg/mL (≈ 26.2 µM)	–	–
CCCCCCC(C)(C)OC(=O)c1cnc(Cl)cn1	0.25 µg/mL (≈ 0.878 µM)	–	–
CCCCCCCC(OC(=O)c1cnc(Cl)cn1)C(C)(C)C (centres undefined)	2 µg/mL (≈ 6.12 µM)	–	–
CCCOC(=O)c1cnc(C)cn1	1 µg/mL (≈ 5.55 µM)	–	–
CCCCCCCCC(CC)OC(=O)c1cnc(Cl)cn1 (centres undefined)	0.25 µg/mL (≈ 0.799 µM)	–	–
O=C(OCc1ccccc1)c1cnc(Cl)cn1	–	1 µg/mL (≈ 4.02 µM)	–
O=C(OCCc1ccccc1)c1cnc(Cl)cn1	4 µg/mL (≈ 15.2 µM)	–	–
C=CCOC(=O)c1cnc(Cl)cn1	–	2 µg/mL (≈ 10.1 µM)	–
CCCCCCCCCOC(=O)c1cnc(Cl)cn1	–	< 0.03 µg/mL	–
CCCCCCCCCCOC(=O)c1cnccn1	–	0.25 µg/mL (≈ 0.946 µM)	–
CCCCCCC(C)(CCCC)OC(=O)c1cnc(Cl)cn1 (centres undefined)	16 µg/mL (≈ 48.9 µM)	–	–
CCCCCCCCCC(C)(C)OC(=O)c1cnc(Cl)cn1	16 µg/mL (≈ 48.9 µM)	–	–
CCC(C)(CC)OC(=O)c1cnc(Cl)cn1	4 µg/mL (≈ 16.5 µM)	–	–
CCCCCCCCC(C)OC(=O)c1cnc(Cl)cn1 (centres undefined)	–	< 0.03 µg/mL	–
CCCCCOC(=O)c1cnc(Cl)cn1	–	0.12 µg/mL (≈ 0.525 µM)	–
O=C(O)c1cnccn1 [PYRAZINOIC ACID]	–	32 µg/mL (≈ 258 µM)	–
COC(=O)c1cnc(C)cn1	> 16 µg/mL	–	–
Cc1cnc(C(=O)O)cn1	–	> 64 µg/mL	–
